According to ChEMBL document CHEMBL1131231, “New azole antifungals. 2. Synthesis and antifungal activity of heterocyclecarboxamide derivatives of 3-amino-2-aryl-1-azolyl-2-butanol” (1998):
Values after ≈ are worked out from the molar mass of the structure shown.

Experiments:
[1] = system: Mus musculus; test: In vivo antifungal activity against murine candidosis model after peroral administration with 2.5 mg/kg at various time intervals. (percent protection for 100% mortality with fluconazole-treated group.); format: functional; details: route oral
In short: (§1)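 Male mice, groups of 10, infected iv with 0.2 mL Candida albicans at (2–8) × 10⁷ cfu/mL. Oral suspension in 1% Tween + 0.2% carboxymethylcellulose in water, given 1, 4 and 24 h post-infection; vehicle controls and a fluconazole group at the same dose. Survival scored on days 1, 2, 3, 5, 7, 9, reported as % surviving on the day untreated, or fluconazole-treated, mortality reached 100%.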

[2] = The compound was tested in vitro for antifungal activity against 10 yeasts.; format: functional
In short: (§2)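 Agar dilution on Kimmig's agar with 0.5% glycerol; ATCC or clinical isolates, inocula at 10⁵ cfu/mL. Drugs from 800 μg/mL stock in 50% ethanol, 2-fold serial dilutions 80 to 0.03 μg/mL in plates. Incubated 25 °C, 48 h for yeasts, 120 h for filamentous fungi. Value is geometric mean of MICs (μg/mL); >80 taken as 160, ≤0.03 as 0.03.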

[3] = The compound was tested in vitro for antifungal activity against 6 filamentous fungi.; format: functional; in short: as §2
[4] = system: Mus musculus; test: In vivo antifungal activity against murine candidosis model after peroral administration with 2.5 mg/kg at various time intervals. (percent protection for 100% mortality with untreated group); format: functional; details: route oral; in short: as §1
[5] = system: Mus musculus; test: In vivo antifungal activity against murine candidosis model after peroral administration with 0.5 mg/kg for 5 days.(percent protection for 100% mortality with untreated group); format: functional; details: route oral
In short: (§3)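 Second murine systemic Candida albicans model. Mice, n = 10 per group, dosed orally once daily for 5 days after infection. Animals observed for 65 days, with survival rate as read-out and vehicle controls included. Reported as % protection on the day of 100% mortality in the untreated group or in the fluconazole-treated group.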

[6] = system: Candida albicans; test: In vivo antifungal activity against murine candidosis model after peroral administration with 1 mg/kg at various time intervals. (percent protection for 100% mortality with untreated group); format: functional; details: route oral; in short: as §1
[7] = system: Candida albicans; test: In vivo antifungal activity against murine candidosis model after peroral administration with 1 mg/kg at various time intervals. (percent protection for 100% mortality with fluconazole-treated group.); format: functional; details: route oral; in short: as §1
[8] = system: Mus musculus; test: In vivo antifungal activity against murine candidosis model after peroral administration with 0.5 mg/kg for 5 days.(percent protection for 100% mortality with fluconazole-treated group.); format: functional; details: route oral; in short: as §3
[9] = system: Candida albicans; test: In vivo antifungal activity against murine candidosis model after peroral administration with 0.5 mg/kg at various time intervals. (percent protection for 100% mortality with fluconazole-treated group.); format: functional; details: route oral; in short: as §1
[10] = system: Candida albicans; test: In vivo antifungal activity against murine candidosis model after peroral administration with 0.5 mg/kg at various time intervals. (percent protection for 100% mortality with untreated group); format: functional; details: route oral; in short: as §1
[11] = In vivo antifungal activity against murine candidosis model after peroral administration with 1 mg/kg for 5 days.(percent protection for 100% mortality with untreated group); format: functional, Mus musculus; details: route oral; in short: as §3
[12] = system: Mus musculus; test: In vivo antifungal activity against murine candidosis model after peroral administration with 1 mg/kg for 5 days.(percent protection for 100% mortality with fluconazole-treated group.); format: functional; details: route oral; in short: as §3

Structure (SMILES): C[C@@H](NC(=O)c1ccc(-c2cccnc2)s1)[C@](O)(Cn1cncn1)c1ccc(F)cc1F
- Protection [1]: 0%
- MIC [2]: 1.6 µg/mL (≈ 3.51 µM)
- MIC [3]: > 80 µg/mL
- Protection [4]: 60%

Structure (SMILES): C[C@@H](n1cnc2cc(-c3ccc(C#N)cc3)sc2c1=O)[C@](O)(Cn1cncn1)c1ccc(F)cc1F
- MIC [2]: 0.3 µg/mL (≈ 0.595 µM)
- MIC [3]: 13 µg/mL (≈ 25.8 µM)
- Protection [5]: 100%
- Protection [6]: 100%
- Protection [7]: 100%
- Protection [8]: 40%

Structure (SMILES): CS(=O)(=O)O.Cc1nc(-c2ccc(C#N)cc2)sc1C(=O)N[C@H](C)[C@](O)(Cn1cncn1)c1ccc(F)cc1F
- MIC [2]: 1.2 µg/mL
- Protection [9]: 100%
- Protection [10]: 100%
- MIC [3]: 4 µg/mL
- Protection [11]: 100%
- Protection [12]: 10%

Structure (SMILES): C[C@@H](n1cnc2cc(-c3ccc(Cl)cc3)sc2c1=O)[C@](O)(Cn1cncn1)c1ccc(F)cc1F
- MIC [2]: 0.2 µg/mL (≈ 0.389 µM)
- MIC [3]: 2.2 µg/mL (≈ 4.28 µM)
- Protection [11]: 100%
- Protection [12]: 100%
- Protection [6]: 100%
- Protection [7]: 100%

Structure (SMILES): Cc1cc2nnc(C(=O)N[C@H](C)[C@](O)(Cn3cncn3)c3ccc(F)cc3F)c(C)n2n1
- Protection [1]: 0%
- MIC [2]: 10 µg/mL (≈ 22.6 µM)
- MIC [3]: > 80 µg/mL
- Protection [4]: 0%

Structure (SMILES): Cc1nn(C)c2ncc(C(=O)N[C@H](C)[C@](O)(Cn3cncn3)c3ccc(F)cc3F)c(Cl)c12
- Protection [1]: 0%
- MIC [2]: 19 µg/mL (≈ 39.9 µM)
- MIC [3]: > 80 µg/mL
- Protection [4]: 0%

Structure (SMILES): C[C@H]([C@](O)(Cn1cncn1)c1ccc(F)cc1F)S(C)(=O)=O [GENACONAZOLE]
- MIC [2]: 8.7 µg/mL (≈ 26.3 µM)
- Protection [9]: 100%
- Protection [10]: 100%
- MIC [3]: 25 µg/mL (≈ 75.5 µM)
- Protection [11]: 100%
- Protection [12]: 20%

Structure (SMILES): C[C@@H](c1nc(-c2ccc(C#N)cc2)cs1)[C@](O)(Cn1cncn1)c1ccc(F)cc1F [RAVUCONAZOLE]
- MIC [2]: 0.3 µg/mL (≈ 0.686 µM)
- Protection [9]: 0%
- Protection [10]: 50%
- MIC [3]: 0.8 µg/mL (≈ 1.83 µM)
- Protection [11]: 20%
- Protection [12]: 0%

Structure (SMILES): C[C@@H](c1ncncc1F)[C@](O)(Cn1cncn1)c1ccc(F)cc1F [VORICONAZOLE]
- MIC [2]: 0.6 µg/mL (≈ 1.72 µM)
- Protection [9]: 0%
- Protection [10]: 0%
- MIC [3]: 0.5 µg/mL (≈ 1.43 µM)
- Protection [11]: 20%
- Protection [12]: 0%
